FLuc stim CS = affects firefly luciferase, flagging false hits in luciferase stimulation screens | P08659 | ATPlite luciferase biochemical, luminescence, 10 min; 0 = ATP-free wells, 1 = DMSO control | activation factor at 10 µM | 200,000 tested, under 10 active | AID 1027;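 active means luciferase activation factor, scaled between plate controls, of at least 2 with compound at 10 µM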
Target sequence (P08659 whole entry, looked up): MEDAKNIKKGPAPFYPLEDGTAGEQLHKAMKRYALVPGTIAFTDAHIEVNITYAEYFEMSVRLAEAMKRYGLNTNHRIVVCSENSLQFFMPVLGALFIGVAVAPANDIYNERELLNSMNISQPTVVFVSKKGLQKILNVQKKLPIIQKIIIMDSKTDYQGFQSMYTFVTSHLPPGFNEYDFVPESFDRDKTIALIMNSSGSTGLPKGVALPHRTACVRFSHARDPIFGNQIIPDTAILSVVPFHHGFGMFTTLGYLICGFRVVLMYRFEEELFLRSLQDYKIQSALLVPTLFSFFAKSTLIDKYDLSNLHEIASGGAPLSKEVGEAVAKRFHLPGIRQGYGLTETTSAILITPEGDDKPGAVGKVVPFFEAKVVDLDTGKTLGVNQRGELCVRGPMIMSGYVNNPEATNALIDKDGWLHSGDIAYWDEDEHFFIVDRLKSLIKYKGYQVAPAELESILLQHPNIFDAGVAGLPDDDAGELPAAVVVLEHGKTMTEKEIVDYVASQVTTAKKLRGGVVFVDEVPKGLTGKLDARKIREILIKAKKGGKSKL
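Material: Luciferase/luciferin reagent mix | Doses: Test compounds dosed from 2 mM stocks in 100% DMSO | Timing: 10 min incubation after luciferase reagent addition, room temperature | Measured by: Luminescence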
STAT1 blocker = reduces IFN-gamma driven STAT1 reporter signal. NIH 3T3 STAT1-luciferase reporter, luminescence. inhibition, % at 5.5 µM. hit rate 0.35% among 200,000;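 active means inhibition above a set limit, the mean inhibition across all tested compounds plus 3 SD, cut at about 34% in these data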
STAT1 act = STAT1 signaling activation; NIH 3T3 STAT1-luciferase reporter, IFN-gamma, luminescence; 100% = IFN-gamma alone, no compound; activation (% of control), % at 5.5 µM; hit rate 2.6% among 200,000;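 active means activation above the screen-wide mean activation plus 3 SD, cut at about 130% in these data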
STAT3 blocker = reduces IL-6 driven STAT3 reporter signal; U3A cells, IL-6 STAT3-luciferase reporter, luminescence; host cell line lacks STAT1; AID 862; hit rate 0.89% among 190,000; inhibition, % at 5.5 µM;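 active means inhibition above the mean inhibition across all screened compounds plus 3 SD, cut at about 44% in these data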
STAT3 act = increases IL-6 driven STAT3 reporter signal; U3A cells, IL-6 STAT3-luciferase reporter, luminescence; 100% = signal with IL-6 EC80 alone; activation (% of control), % at 5.6 µM; hit rate 0.91% among 190,000; AID 871;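 active means activation above the screen-wide mean of compound activation plus 3 SD, cut at about 130% in these data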
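Test system: human U3A cells carrying STAT3-luciferase construct; control set: IL-6-only wells as 100% reference; timing: compound pre-incubation 1 h before IL-6, then 6 h stimulation at 37 °C; also added: IL-6 stimulus at 33 ng/mL final; evaluation: % activation versus median of IL-6-stimulated wells; detection: reporter luminescence signal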
FLuc inhib CS = counter-screen for luciferase assay inhibitors: firefly luciferase inhibition | ATPLite firefly luciferase biochemical luminescence, 10 min | inhibition, % at 10 µM | hit rate 1.5% among 200,000 | AID 1006;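 active means inhibition above about 50% when tested at 10 µM, limit read from the data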
Hits are given with their value; n = inactive; x = no result shown. In the library only some 4.9% were active in any assay of this set; here they are far more common.

SMILES	FLuc stim CS	STAT1 blocker	STAT1 act	STAT3 blocker	STAT3 act	FLuc inhib CS
COc1ccc(-c2n(CC(=O)OC3CC(C)CCC3C(C)C)c3ccccc3[n+]2C)cc1 (stereo not drawn)	n	57	n	52	n	n
Cc1ccc(-c2noc(-c3ccoc3C)n2)cc1	n	n	154	n	138	n
O=C(Nc1cccc(C(=O)N2CCN(Cc3ccccc3)CC2)c1)c1ccccc1	n	n	n	n	n	n
CC1(C)OC2OC(C(=O)N/N=C/c3cc(Br)ccc3O)C3OC(C)(C)OC3C2O1 (stereo not drawn)	n	n	n	n	n	n
Cc1ccc2nc3ccc(N4CCN(C)CC4)nn3c(=O)c2c1	n	n	136.6	n	n	n
Cc1cc(C(=O)CN2C(=O)NC3(CCCCC3)C2=O)c(C)n1-c1ccc2c(c1)OCO2	n	n	n	n	n	n
COc1ccc(C=C(c2nc3ccccc3s2)c2nc3ccccc3s2)cc1O	n	n	n	n	n	n
CC1CN(c2nc3ccccc3cc2-c2ccccc2)CC(C)O1 (stereo not drawn)	n	n	n	n	n	n
CCCCCc1ccc(-c2ccc(/C=C/C(=O)O)cc2)nc1	n	n	n	n	n	78.1
O=c1n(-c2ccc(Br)cc2)cnn1-c1ncccc1[N+](=O)[O-]	n	n	130	n	n	n
CCC1CCc2c(sc(NC(=O)C3c4ccccc4Oc4ccccc43)c2C(N)=O)C1 (stereo not drawn)	n	n	n	n	n	n
O=S1(=O)CCN2C(c3cccc4ccccc34)=CSC2=N1	n	n	n	n	n	n
CC1=C(C(=O)OCCc2ccccc2)C(c2ccsc2)NC(=O)N1C (stereo not drawn)	n	n	n	n	n	n
COc1ccc2c(c1)CCc1c(C(=O)N3CCCCCC3)noc1-2	n	n	136	n	n	n
COc1cc(-c2noc(-c3ccco3)n2)cc(OC)c1OC	n	n	n	n	n	n
CCOC(=O)N1C(=O)C2(CCCCC2)N(c2ccccc2Cl)C1=S	n	n	n	n	n	n
COc1nc(C)nc2c1sc1nc3c(cc12)COC(C)(C)C3	n	n	136.8	n	n	n
O=C(Cn1cnc2ccccc2c1=O)c1ccc2ccccc2c1	n	n	n	n	n	n
COc1cccc(/C(C)=N/NC(=O)Cc2c(C)[nH][nH]c2=O)c1	n	n	n	n	n	n
Cc1ccc(Nc2cc(C)nc(N3CCOCC3)n2)cc1	n	n	n	n	133.8	n
CCC/C=N/NC(=O)c1[nH]c2c([N+](=O)[O-])cccc2c1C	n	n	n	n	n	n
CCOc1ccc(CNC(=O)c2ccc(Sc3ccc(C)cc3)c(NC(C)=O)c2)cc1	n	n	n	n	n	n
COc1ccccc1N1CCN(C(=O)CSc2nnc3c4ccccc4nc(Cc4ccccc4)n23)CC1	n	n	n	n	n	n
CCOC(=O)N/N=C/C(Cl)=C/c1ccccc1	n	n	n	n	n	n
COc1cc(C2NC(=S)NC(C)=C2C(=O)Nc2ccc(C)cc2)ccc1O (stereo not drawn)	n	n	n	n	n	n
SMILES	FLuc stim CS	STAT1 blocker	STAT1 act	STAT3 blocker	STAT3 act	FLuc inhib CS
CCc1ccc(C(=O)NC(=S)Nc2ccc3c(c2)OCCO3)cc1	n	n	146	n	n	n
Cc1sc2nc3ccc(N4CCCC4)nn3c(=O)c2c1C	n	n	n	x	x	n
COc1ccc(/C(N)=N/OC(=O)c2cccc([N+](=O)[O-])c2)cc1	n	n	n	n	n	n
CCN1CCN(c2cc3c(nn2)Oc2ccccc2N3C)CC1	n	n	n	n	n	n
O=c1c2ccccc2nc2c3ccccc3cnn12	n	n	134.5	n	n	n
COc1cc(/C=C/C(=O)O)ccc1OCc1cnc(Cl)s1	n	n	n	n	n	n
CCOC(=O)N1CCN(CC(O)COc2ccc(C)cc2C(C)(C)C)CC1 (stereo not drawn)	n	n	n	n	n	n
Oc1ccc(/C(Cc2ccc3ccccc3n2)=N\Nc2ccccc2)c(O)c1	n	n	n	n	n	n
Cc1ccccc1SCCNC(=O)CCc1ccccc1	n	n	148.7	n	n	n
Cc1ccc2c(c1)C(O)(c1c(C)[nH]c3ccccc13)C(=O)N2 (stereo not drawn)	n	n	n	n	134	n
N#Cc1c(NC(=O)c2nc3ncccn3n2)sc2c1CCCCC2	n	n	n	n	n	57
CCOc1ccc(-c2cnc3n2CCC3)cc1	n	n	n	n	n	n
CN1C(=O)/C(=C/c2ccc3c(c2)OCO3)N=C1c1ccccc1	n	n	n	n	n	62
COc1cc(C(=O)Nc2cc(-c3nc4cc(C)ccc4o3)ccc2C)cc(OC)c1OC	n	n	n	n	n	51.3
O=[N+]([O-])c1nn(-c2ccc3c(c2)OCCO3)n(O)c1=NCCC1=CCCCC1	n	n	n	n	n	n
Cc1ccccc1Oc1ccc(Oc2ccccc2C)nn1	n	n	130.7	n	n	n
O=C(CN1CCc2ccccc2C1)Nc1cccc(S(=O)(=O)N2CCCC2)c1	n	n	n	n	n	n
CCOC(=O)CC(=O)CSc1nc2ccc(C)cc2cc1C#N	n	n	137	n	n	n
COc1ccccc1-c1noc(-c2ccco2)n1	n	n	131.3	n	n	n
COc1ccccc1N1C(=O)C2C(c3ccccc3F)NN(C(=O)c3ccc(C)cc3)C2C1=O (stereo not drawn)	n	n	n	n	n	n
CCOc1ccc(NC(=O)c2ccccc2O)cc1	n	n	n	n	n	87.4
COC(/C=C/Nc1ccc(C)cc1)=C(C#N)C#N	n	n	n	n	136	n
O=C(Nc1ccc(F)cc1F)c1noc2c1CCC2	n	n	n	n	n	n
O=C(CN1C(=O)NC2(CCCCCCC2)C1=O)NC1CCCc2ccccc21 (stereo not drawn)	n	n	n	n	n	n
CC(C)COc1ccc(-c2nnc(-c3ccncc3)o2)cc1	n	n	136.0	n	n	n
SMILES	FLuc stim CS	STAT1 blocker	STAT1 act	STAT3 blocker	STAT3 act	FLuc inhib CS
Cc1cccc(N2CCN(C(=O)c3ccoc3C)CC2)c1C	n	n	n	n	n	n
Cc1c(C(=O)OC(C)C)sc(N)c1C(=O)OC(C)C	n	n	n	n	n	n
CC(=O)c1cn(CC(=O)NCc2ccco2)c2ccccc12	n	n	n	n	n	n
O=C(c1cc(-c2ccc(Cl)c(Cl)c2)on1)N1CCN(c2ccccc2)CC1	n	n	n	n	n	n
CC(C)C(C(=O)NC1=NCCS1)c1ccc(Cl)cc1 (stereo not drawn)	n	n	n	n	n	n
Cc1cc(NC(=O)CSc2nc3c(cc2C#N)CCCC3)no1	n	n	138	n	n	n
CC1(C)Cc2ccccc2C2=NNC(=O)C2=N1	n	n	139	n	n	n
c1ccc(-c2nccc(-c3ccc4c(c3)OCO4)n2)cc1	n	n	134.5	n	n	n
Cc1cc(Cl)ccc1OCC(=O)N/N=C1\CCCc2ccccc21	n	n	n	n	n	n
C=CCn1c(C)cc(C(=O)COC(=O)[C@@H](NC(=O)c2ccccc2Cl)C(C)C)c1C	n	n	n	n	n	96.5
